From ChEMBL document CHEMBL4011624, “The 1,2,4-Triazolo[4,3-a]pyrazin-3-one as a Versatile Scaffold for the Design of Potent Adenosine Human Receptor Antagonists. Structural Investigations to Target the A2A Receptor Subtype” (J Med Chem, 2017) come the findings set out here.

One experiment addresses T1, Adenosine receptor A1 (Homo sapiens, UniProt P30542).
T1 sequence (P30542 whole entry): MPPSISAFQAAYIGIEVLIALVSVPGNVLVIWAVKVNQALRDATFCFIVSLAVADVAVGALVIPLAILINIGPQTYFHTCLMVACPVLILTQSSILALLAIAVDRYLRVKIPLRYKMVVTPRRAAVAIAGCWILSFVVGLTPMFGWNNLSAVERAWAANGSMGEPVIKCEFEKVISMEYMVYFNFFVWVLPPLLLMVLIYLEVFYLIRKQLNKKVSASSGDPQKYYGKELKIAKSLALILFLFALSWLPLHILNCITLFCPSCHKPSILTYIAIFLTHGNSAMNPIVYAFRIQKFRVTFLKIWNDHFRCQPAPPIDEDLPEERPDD
Description: Displacement of [3H]CCPA from human adenosine receptor A1 expressed in CHO cell membranes after 3 hrs by microbeta scintillation counting method.

The target in another experiment is Adenosine receptor A2a (Homo sapiens, UniProt P29274). Description: Displacement of [3H]NECA from human adenosine receptor A2A expressed in CHO cell membranes after 3 hrs by microbeta scintillation counting method. Background: Displacement assays read how much labelled ligand stays bound in the presence of the test substance.
The target in the next experiment is T2, Adenosine receptor A3 (Homo sapiens, UniProt P0DMS8).
T2 sequence (P0DMS8 whole entry): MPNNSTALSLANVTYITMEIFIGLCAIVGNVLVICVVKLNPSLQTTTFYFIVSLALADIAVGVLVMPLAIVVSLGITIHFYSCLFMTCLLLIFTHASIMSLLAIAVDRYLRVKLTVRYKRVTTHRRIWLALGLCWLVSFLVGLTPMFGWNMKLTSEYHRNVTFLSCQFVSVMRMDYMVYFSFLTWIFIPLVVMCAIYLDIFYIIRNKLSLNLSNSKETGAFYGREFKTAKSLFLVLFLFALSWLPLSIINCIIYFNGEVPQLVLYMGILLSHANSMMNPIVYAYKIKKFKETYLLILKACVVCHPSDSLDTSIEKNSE
The experiment can be described thus: Displacement of [3H]HEMADO from human adenosine receptor A3 expressed in CHO cell membranes after 3 hrs by microbeta scintillation counting method.

The next experiment addresses T3, Adenosine receptor A2b (Homo sapiens, UniProt P29275).
T3 sequence (P29275 whole entry): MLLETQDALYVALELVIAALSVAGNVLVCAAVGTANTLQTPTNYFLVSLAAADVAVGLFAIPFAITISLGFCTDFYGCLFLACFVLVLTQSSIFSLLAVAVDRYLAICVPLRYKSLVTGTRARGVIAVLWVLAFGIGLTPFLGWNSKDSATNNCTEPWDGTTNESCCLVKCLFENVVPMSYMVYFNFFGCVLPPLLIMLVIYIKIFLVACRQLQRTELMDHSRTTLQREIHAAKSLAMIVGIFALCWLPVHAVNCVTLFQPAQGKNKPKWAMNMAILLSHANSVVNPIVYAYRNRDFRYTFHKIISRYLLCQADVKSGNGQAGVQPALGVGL
The experiment can be described thus: Antagonist activity at human adenosine receptor A2B expressed in CHO cell membranes assessed as inhibition of NECA-induced increase of cAMP accumulation preincubated for 10 mins followed by NECA addition measured after 10 mins by GloSensor cAMP assay. It counts as functional, cell-based. In outline: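 Receptors stably transfected in CHO cells. Antagonism read as inhibition of the NECA-stimulated rise in cAMP levels. IC50 values were derived from dose-response curves.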
A general note: cAMP levels reflect the balance of adenylyl cyclase and phosphodiesterase activity.

Sequence of Adenosine receptor A2a (P29274 whole entry): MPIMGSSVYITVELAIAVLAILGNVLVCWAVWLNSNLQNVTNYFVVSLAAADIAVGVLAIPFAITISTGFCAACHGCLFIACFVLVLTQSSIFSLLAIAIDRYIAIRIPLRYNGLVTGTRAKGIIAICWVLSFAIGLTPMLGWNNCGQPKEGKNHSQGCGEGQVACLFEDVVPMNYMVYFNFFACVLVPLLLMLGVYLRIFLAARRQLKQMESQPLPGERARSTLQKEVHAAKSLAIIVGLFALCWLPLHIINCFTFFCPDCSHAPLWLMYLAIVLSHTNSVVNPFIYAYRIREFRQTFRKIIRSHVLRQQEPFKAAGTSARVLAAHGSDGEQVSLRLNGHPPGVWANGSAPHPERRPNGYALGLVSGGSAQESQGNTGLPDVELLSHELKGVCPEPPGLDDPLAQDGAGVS

Usually Ki stands for a measure of affinity in units of concentration, obtained from inhibition or displacement. Low readings indicate higher affinity, high ones lower affinity. The IC50 is the midpoint of a concentration-inhibition curve. In the case of `C#CCOc1ccc(-c2cn3c(=O)n(-c4ccccc4)nc3c(N)n2)cc1`, the Ki is greater than 30000 nM on Adenosine receptor A1, 10.6 nM at Adenosine receptor A2a and greater than 30000 nM at Adenosine receptor A3. In addition, on Adenosine receptor A2b, the IC50 was greater than 30000 nM.
Take `Nc1nc(-c2cccc(O)c2)cn2c(=O)n(-c3ccccc3)nc12`: the inhibitory constant (Ki) on Adenosine receptor A1 worked out at 14 nM; on Adenosine receptor A2a, 3.5 nM; on Adenosine receptor A3, 134 nM. In addition, on Adenosine receptor A2b, the IC50 was greater than 30000 nM.
Take `O=c1[nH]c(-c2ccccc2)cn2c(=O)n(-c3ccccc3O)nc12`: the Ki at Adenosine receptor A1 is 1480 nM; on Adenosine receptor A2a, greater than 30000 nM; at Adenosine receptor A3, 21600 nM. Moreover, the IC50 at Adenosine receptor A2b was greater than 30000 nM.
Consider `COc1ccc(-n2nc3c(N)nc(-c4ccccc4)cn3c2=O)cc1`, for which the inhibition constant Ki was 20 nM on Adenosine receptor A1, 78 nM on Adenosine receptor A2a and 117 nM at Adenosine receptor A3. Besides, the IC50 on Adenosine receptor A2b was greater than 30000 nM.
For the compound `Cc1cn2c(=O)n(-c3ccc(O)cc3)nc2c(=O)[nH]1`, the Ki at Adenosine receptor A1 is 5740 nM; on Adenosine receptor A3 it was 229 nM. Further, on Adenosine receptor A2b, the IC50 was greater than 30000 nM.
In the case of `Nc1nc(-c2ccc(OCC3CCC3)cc2)cn2c(=O)n(-c3ccccc3)nc12`, the Ki at Adenosine receptor A1, at Adenosine receptor A2a and at Adenosine receptor A3 was greater than 30000 nM in each case. In addition, at Adenosine receptor A2b, the IC50 was greater than 30000 nM.
Consider `COc1ccc(-n2nc3c(=O)[nH]c(C)cn3c2=O)cc1`, for which the Ki on Adenosine receptor A1 is greater than 30000 nM; on Adenosine receptor A2a it was greater than 30000 nM; on Adenosine receptor A3, 50 nM. At Adenosine receptor A2b, the IC50 was greater than 30000 nM.
As for `COc1cccc(-c2cn3c(=O)n(-c4ccccc4)nc3c(N)n2)c1`, the figures for the Ki on Adenosine receptor A1, on Adenosine receptor A2a and on Adenosine receptor A3 were 44 nM, 6.8 nM and 42 nM, respectively. For the same compound, the IC50 on Adenosine receptor A2b was greater than 30000 nM.
The like results for `O=c1[nH]c(-c2ccccc2)cn2c(=O)n(-c3ccc(O)cc3)nc12` were, in that order, 129 nM, 387 nM, 0.37 nM and greater than 30000 nM.
Take `Nc1ccc(-n2nc3c(=O)[nH]c(-c4ccccc4)cn3c2=O)cc1`: the values for the Ki on Adenosine receptor A1, at Adenosine receptor A2a and at Adenosine receptor A3 were 247 nM, 415 nM and 63 nM, respectively. For the same compound, the IC50 at Adenosine receptor A2b is greater than 30000 nM.
The like results for `COc1ccc(-c2cn3c(=O)n(-c4ccccc4)nc3c(=O)[nH]2)cc1` were, in that order, greater than 30000 nM, greater than 30000 nM, greater than 30000 nM and greater than 30000 nM.
With `COc1ccc(-n2nc3c(=O)[nH]c(-c4ccccc4)cn3c2=O)cc1`, the Ki on Adenosine receptor A1 is greater than 30000 nM; at Adenosine receptor A2a it was greater than 30000 nM; on Adenosine receptor A3, 214 nM. The IC50 at Adenosine receptor A2b is greater than 30000 nM.
Take `C#CCOc1cccc(-c2cn3c(=O)n(-c4ccccc4)nc3c(N)n2)c1`: the Ki came out at 45 nM on Adenosine receptor A1, 5.1 nM on Adenosine receptor A2a and 67 nM on Adenosine receptor A3. Further, the half-maximal inhibitory concentration (IC50) on Adenosine receptor A2b was greater than 30000 nM.
`CCCOc1ccc(-c2cn3c(=O)n(-c4ccccc4)nc3c(N)n2)cc1`: the inhibition constant (Ki) on Adenosine receptor A1 and at Adenosine receptor A3 was greater than 30000 nM in each case. Also, the IC50 on Adenosine receptor A2b is greater than 30000 nM.
On to `Cc1ccc(-c2cn3c(=O)n(-c4ccccc4)nc3c(=O)[nH]2)cc1`, for which the Ki on Adenosine receptor A1, on Adenosine receptor A2a and at Adenosine receptor A3 was greater than 30000 nM each time. For the same compound, the IC50 at Adenosine receptor A2b was greater than 30000 nM.
`Cc1cn2c(=O)n(-c3ccccc3)nc2c(=O)[nH]1`: the Ki at Adenosine receptor A1 is greater than 30000 nM; at Adenosine receptor A2a, greater than 30000 nM; at Adenosine receptor A3, 60 nM. Also, at Adenosine receptor A2b, the IC50 is greater than 30000 nM.
In the case of `Cc1cn2c(=O)n(-c3ccccc3)nc2c(N)n1`, the inhibition constant Ki on Adenosine receptor A1 is 67 nM; at Adenosine receptor A2a it was 485 nM; at Adenosine receptor A3, 4370 nM. At Adenosine receptor A2b, the IC50 was greater than 30000 nM.
The like results for `Cc1cn2c(=O)n(-c3ccc(O)cc3)nc2c(N)n1` were, in that order, 1000 nM, 1320 nM, 5160 nM and greater than 30000 nM.
With `Nc1nc(-c2ccccc2)cn2c(=O)n(-c3ccccc3O)nc12`, the Ki was 47 nM on Adenosine receptor A2a and 1560 nM at Adenosine receptor A3. For the same compound, the IC50 on Adenosine receptor A2b is greater than 30000 nM.
